Assay results from ChEMBL document CHEMBL1121428, “Derivatives of 11-(1-piperazinyl)-5H-pyrrolo[2,1-c][1,4]benzodiazepine as central nervous system agents” (1980).
Activity calls are given as the source filed them. The calls are words filed in the database; no cut-off is given here.

What was measured:
Mus musculus [1] = assay: Minimum effective dose was measured orally by antagonism of tetrabenazine-induced depression in mice(po); assay type: functional; settings: read-out: MED
In short: (§1)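 Mice given tetrabenazine to induce depression; test agent given orally to look for antagonism of that depression. The value is the minimum effective dose. Each test group held 5 to 10 animals. The protocol is the same as in the group's earlier publications.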

Rattus norvegicus = assay: Estimated oral dose depressing motor activity by 50% in rats(po); assay type: functional
In short: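 Rats dosed orally; spontaneous motor activity recorded. The value is the estimated dose that lowers motor activity by 50%. Each test group held 5 to 10 animals. The protocol is the same as in the authors' earlier reports.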

Mus musculus [2] = assay: Oral dose required for antagonism of d-amphetamine lethality in grouped mice (GAL); assay type: functional
In short: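 Drug was given orally to grouped mice challenged with d-amphetamine, and survival (protection from lethality) was recorded. Each test group had 5 to 10 animals. The result is an ED50 with 95% confidence limits, calculated by the arc-sine transformation method of Finney.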

Mus musculus [3] = assay: Intraperitoneal dose required for antagonism of d-amphetamine lethality in grouped mice (GAL); assay type: functional; settings: ip
In short: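 Mice housed in groups received drug intraperitoneally and were scored for protection against d-amphetamine-induced lethality. There were 5 to 10 animals per dose group. The ED50 was the dose protecting 50% of mice. 95% confidence limits came from Finney's arc-sine transformation method.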

Mus musculus [4] = assay: Minimum effective dose was measured orally by antagonism of tetrabenazine-induced depression in mice(po); inact means compound is inactive.; assay type: functional, organism-based; in short: as §1

| Compound | minimal effective dose (Mus musculus [1]) [mg/kg] | MDD50 (Rattus norvegicus) [mg/kg] | ED50 (Mus musculus [2]) [mg/kg] | ED50 (Mus musculus [3]) [mg/kg] | MED (Mus musculus [4]) |
| --- | --- | --- | --- | --- | --- |
| CN(C)CCCN1c2ccccc2CCc2ccccc21 [IMIPRAMINE] | 5 | >50 | – | – | – |
| c1ccc2c(c1)Cn1cccc1C(N1CCNCC1)=N2 | 3.1 | – | 4.7 | – | – |
| CN1CCN(C2=Nc3cc(Cl)ccc3Cn3cccc32)CC1 | – | 12 | – | 4 | inactive |
| CN1CCN(C2=Nc3ccc(Cl)cc3Cn3cccc32)CC1 | – | 50 | – | 16 | inactive |
| CN(C)CCCN1c2ccccc2Sc2ccc(Cl)cc21 [CHLORPROMAZINE] | – | 2.4 | – | 0.6 | inactive |
| CN1CCN(C2=Nc3cc(Cl)ccc3Nc3ccccc32)CC1 [CLOZAPINE] | – | 21 | – | 2.2 | inactive |
| CN1CCN(C2=Nc3ccccc3Cn3cccc32)CC1 | – | 7 | – | 1 | inactive |
